# Reference: ChEMBL document CHEMBL1152672, “Side chain azasteroids and thiasteroids as sterol methyltransferase inhibitors in ergosterol biosynthesis” (2009)
# Legend:
# [1] = molecular target: T1, Sterol 24-C-methyltransferase (Yarrowia lipolytica) (UniProt Q6C2D9); experiment: Inhibition of Yarrowia lipolytica 24-SMT assessed as 5-dehydroepisterol-3-trimethylsilyl derivative at 2 ug/mL after 48 hrs by GC-MS analysis relative to untreated control; set-up: scale not given: the % may be the effect or the level left
# T1 sequence (whole entry): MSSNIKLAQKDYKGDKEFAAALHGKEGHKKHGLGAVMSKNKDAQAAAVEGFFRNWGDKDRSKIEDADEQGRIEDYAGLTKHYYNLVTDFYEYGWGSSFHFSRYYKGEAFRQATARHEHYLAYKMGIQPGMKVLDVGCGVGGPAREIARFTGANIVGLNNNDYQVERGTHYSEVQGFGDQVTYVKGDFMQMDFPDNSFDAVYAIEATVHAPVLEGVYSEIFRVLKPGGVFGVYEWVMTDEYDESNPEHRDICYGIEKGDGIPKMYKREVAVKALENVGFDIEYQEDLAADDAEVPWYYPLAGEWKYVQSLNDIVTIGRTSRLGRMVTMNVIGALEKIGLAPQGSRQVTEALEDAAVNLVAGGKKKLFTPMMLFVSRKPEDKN
# How it was run: (§1)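 Whole-cell sterol profiling. Y. lipolytica at 50,000 CFU/mL was exposed to compounds added from ethanol for 48 ± 2 h at 28 °C, and the MIC/2 and/or MIC/4 wells were used. Cells were pelleted and PBS-washed, then saponified in 1 M NaOH at 70 °C for 1 h. Sterols were extracted into TBME with a cholesterol internal standard and silylated to TMS ethers. GC-MS full scan, with each sterol given as % of total integrated quantifier-ion area.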
# [2] = molecular target: T1, Sterol 24-C-methyltransferase (Yarrowia lipolytica); experiment: Inhibition of Yarrowia lipolytica 24-SMT assessed as 5-dehydroepisterol-3-trimethylsilyl derivative at 1 ug/mL after 48 hrs by GC-MS analysis relative to untreated control; set-up: scale not given: the % may be the effect or the level left; how it was run: as §1
# [3] = molecular target: T1, Sterol 24-C-methyltransferase (Yarrowia lipolytica); experiment: Inhibition of Yarrowia lipolytica 24-SMT assessed as cholesta-7,24-dien-3-trimethylsilyl derivative at 2 ug/mL after 48 hrs by GC-MS analysis relative to untreated control; set-up: scale not given: the % may be the effect or the level left; how it was run: as §1
# [4] = molecular target: T1, Sterol 24-C-methyltransferase (Yarrowia lipolytica); experiment: Inhibition of Yarrowia lipolytica 24-SMT assessed as dehydroergosterol-3-trimethylsilyl derivative at 1 ug/mL after 48 hrs by GC-MS analysis relative to untreated control; set-up: scale not given: the % may be the effect or the level left; how it was run: as §1
# [5] = molecular target: T1, Sterol 24-C-methyltransferase (Yarrowia lipolytica); experiment: Inhibition of Yarrowia lipolytica 24-SMT assessed as dehydroergosterol-3-trimethylsilyl derivative at 2 ug/mL after 48 hrs by GC-MS analysis relative to untreated control; set-up: scale not given: the % may be the effect or the level left; how it was run: as §1
# Yarrowia lipolytica = experiment: Antimicrobial activity against Yarrowia lipolytica after 48 hrs; assay type: functional
# How it was run: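 Broth dilution MIC per DIN 58940-84. Log-phase Y. lipolytica in yeast extract/peptone/glucose medium, counted against a 0.5 McFarland standard (A570) and seeded at 50,000 CFU/mL in 2 mL wells. Compounds added from ethanol; final concentrations 2 to 0.06125 µg/mL unless otherwise stated. Plates incubated 48 ± 2 h at 28 °C. MIC is the lowest concentration with no visible growth.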
# [6] = molecular target: T1, Sterol 24-C-methyltransferase (Yarrowia lipolytica); experiment: Inhibition of Yarrowia lipolytica 24-SMT assessed as zymosterol-3-trimethylsilyl derivative level at 2 ug/mL after 48 hrs by GC-MS analysis relative to untreated control; set-up: scale not given: the % may be the effect or the level left; how it was run: as §1
# [7] = molecular target: T1, Sterol 24-C-methyltransferase (Yarrowia lipolytica); experiment: Inhibition of Yarrowia lipolytica 24-sterol C-methyltransferase assessed as ergosterol-3-trimethylsilyl derivative level at 2 ug/mL after 48 hrs by GC-MS analysis relative to untreated control; set-up: scale not given: the % may be the effect or the level left; how it was run: as §1
# [8] = molecular target: T1, Sterol 24-C-methyltransferase (Yarrowia lipolytica); experiment: Inhibition of Yarrowia lipolytica 24-sterol C-methyltransferase assessed as ergosterol-3-trimethylsilyl derivative level at 1 ug/mL after 48 hrs by GC-MS analysis relative to untreated control; set-up: scale not given: the % may be the effect or the level left; how it was run: as §1
# [9] = molecular target: T1, Sterol 24-C-methyltransferase (Yarrowia lipolytica); experiment: Inhibition of Yarrowia lipolytica 24-sterol C-methyltransferase assessed as cholesta-5,7,24-trien-3-trimethylsilyl derivative at 1 ug/mL after 48 hrs by GC-MS analysis relative to untreated control; set-up: scale not given: the % may be the effect or the level left; how it was run: as §1
# [10] = molecular target: T1, Sterol 24-C-methyltransferase (Yarrowia lipolytica); experiment: Inhibition of Yarrowia lipolytica 24-SMT assessed as cholesta-5,7,24-trien-3-trimethylsilyl derivative at 2 ug/mL after 48 hrs by GC-MS analysis relative to untreated control; set-up: scale not given: the % may be the effect or the level left; how it was run: as §1
# [11] = molecular target: T1, Sterol 24-C-methyltransferase (Yarrowia lipolytica); experiment: Inhibition of Yarrowia lipolytica 24-SMT assessed as cholesta-7,24-dien-3-trimethylsilyl derivative at 1 ug/mL after 48 hrs by GC-MS analysis relative to untreated control; set-up: scale not given: the % may be the effect or the level left; how it was run: as §1
# [12] = molecular target: T1, Sterol 24-C-methyltransferase (Yarrowia lipolytica); experiment: Inhibition of Yarrowia lipolytica 24-SMT assessed as dehydroergosterol-3-trimethylsilyl derivative at 0.2 ug/mL after 48 hrs by GC-MS analysis relative to untreated control; set-up: scale not given: the % may be the effect or the level left; how it was run: as §1
# [13] = molecular target: T1, Sterol 24-C-methyltransferase (Yarrowia lipolytica); experiment: Inhibition of Yarrowia lipolytica 24-SMT assessed as 14-alpha-methylergosta-8,24(28)-dien-3beta,6alpha-di-trimethylsilyl derivative at 0.2 ug/mL after 48 hrs by GC-MS analysis relative to untreated control; set-up: scale not given: the % may be the effect or the level left
# How it was run: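 Y. lipolytica whole cells, inoculated at 50,000 CFU/mL in yeast extract/peptone/glucose medium, exposed to compound (ethanol solution, 10 µL per 2 mL well), 48 ± 2 h, 28 °C. Wells at MIC/2 and/or MIC/4 pelleted, saponified in 1 M NaOH at 70 °C for 1 h, extracted with TBME and silylated. GC–MS with cholesterol internal standard. Each sterol given as percent of total integrated area; ethanol-only wells as control.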
# [14] = molecular target: T1, Sterol 24-C-methyltransferase (Yarrowia lipolytica); experiment: Inhibition of Yarrowia lipolytica 24-SMT assessed as lanosterol-3-trimethylsilyl derivative at 0.2 ug/mL after 48 hrs by GC-MS analysis relative to untreated control; set-up: scale not given: the % may be the effect or the level left; how it was run: as §1
# [15] = molecular target: T1, Sterol 24-C-methyltransferase (Yarrowia lipolytica); experiment: Inhibition of Yarrowia lipolytica 24-SMT assessed as ergosterol-3-trimethylsilyl derivative level at 0.2 ug/mL after 48 hrs by GC-MS analysis relative to untreated control; set-up: scale not given: the % may be the effect or the level left; how it was run: as §1
Structure (SMILES),Activity [1] [%],Activity [2] [%],Activity [3] [%],Activity [4] [%],Activity [5] [%],MIC (Yarrowia lipolytica) [µg/mL],Activity [6] [%],Activity [7] [%],Activity [8] [%],Activity [9] [%],Activity [10] [%],Activity [11] [%],Activity [12] [%],Activity [13] [%],Activity [14] [%],Activity [15] [%]
C[C@H](CNCCN1CCCC1)[C@H]1CC[C@H]2C3=CC[C@H]4C[C@@H](O)CC[C@]4(C)[C@H]3CC[C@]12C,3.6,4.8,6,65.4,40.1,> 2,0.4,3.3,1.7,24.3,46.6,3.6,–,–,–,–
CC(=O)N1CCN(c2ccc(OCC3COC(Cn4ccnc4)(c4ccc(Cl)cc4Cl)O3)cc2)CC1 (configuration not stated) [KETOCONAZOLE],–,–,–,–,–,0.5,–,–,–,–,–,–,59.1,2.4,28.9,9.6
